Test results published in ChEMBL document CHEMBL3994609, “Model-Based Discovery of Synthetic Agonists for the Zn2+-Sensing G-Protein-Coupled Receptor 39 (GPR39) Reveals Novel Biological Functions” (J Med Chem, 2017).
Activity calls are given as the source filed them. The calls are words filed in the database; no cut-off is given here.

How the values were obtained:
[1] = target: T1, G-protein coupled receptor 39 (Homo sapiens, UniProt O43194); test: (§1) Agonist activity at human GPR39 expressed in HEK293 cells co-expressing Galphaq assessed as myo-[2-3H]inositol phosphate accumulation measured after 75 mins by scintillation proximity assay; type: functional, cell-based
T1 sequence (O43194 whole entry): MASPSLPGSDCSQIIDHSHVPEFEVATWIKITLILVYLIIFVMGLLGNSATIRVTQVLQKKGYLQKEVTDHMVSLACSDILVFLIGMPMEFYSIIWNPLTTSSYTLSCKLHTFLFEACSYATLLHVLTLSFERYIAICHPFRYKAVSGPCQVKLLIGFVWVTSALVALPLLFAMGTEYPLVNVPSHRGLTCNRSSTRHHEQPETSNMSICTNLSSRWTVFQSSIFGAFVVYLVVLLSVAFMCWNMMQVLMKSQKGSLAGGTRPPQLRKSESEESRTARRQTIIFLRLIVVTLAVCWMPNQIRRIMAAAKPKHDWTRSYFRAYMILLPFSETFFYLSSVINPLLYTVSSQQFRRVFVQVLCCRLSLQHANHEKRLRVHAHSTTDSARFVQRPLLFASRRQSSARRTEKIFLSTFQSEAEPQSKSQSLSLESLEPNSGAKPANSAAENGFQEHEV

[2] = target: T1, G-protein coupled receptor 39; test: Agonist activity at human GPR39 expressed in HEK293 cells co-expressing Galphaq assessed as myo-[2-3H]inositol phosphate accumulation in presence of 10 uM Zn2+ measured after 75 mins by scintillation proximity assay; type: functional, cell-based
[3] = Intrinsic clearance in human liver microsomes assessed per mg protein at 3 uM measured after 45 mins by LC-MS/MS analysis; type: ADME, microsome; settings: read-out: CLH
[4] = Half life in human liver microsomes at 3 uM measured by LC-MS/MS analysis; type: ADME, microsome
Pancreatic islet = test: Induction of glucose-stimulated insulin release in mouse pancreatic islets at 1 uM pretreated for 24 hrs followed by glucose addition measured after 30 mins; type: functional, cell-based
Method in brief: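 Islets isolated from GPR39-deficient mice and wild-type littermates on five independent days, 2 to 3 mice per day; insulin secretion measured with vehicle or 1 μM compound.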

[5] = target: T2, G-protein coupled receptor 39 (Mus musculus, UniProt Q5U431); test: Agonist activity at mouse GPR39 expressed in HEK293 cells co-expressing Galphaq assessed as myo-[2-3H]inositol phosphate accumulation measured after 75 mins by scintillation proximity assay; type: functional, cell-based
T2 sequence (Q5U431 whole entry): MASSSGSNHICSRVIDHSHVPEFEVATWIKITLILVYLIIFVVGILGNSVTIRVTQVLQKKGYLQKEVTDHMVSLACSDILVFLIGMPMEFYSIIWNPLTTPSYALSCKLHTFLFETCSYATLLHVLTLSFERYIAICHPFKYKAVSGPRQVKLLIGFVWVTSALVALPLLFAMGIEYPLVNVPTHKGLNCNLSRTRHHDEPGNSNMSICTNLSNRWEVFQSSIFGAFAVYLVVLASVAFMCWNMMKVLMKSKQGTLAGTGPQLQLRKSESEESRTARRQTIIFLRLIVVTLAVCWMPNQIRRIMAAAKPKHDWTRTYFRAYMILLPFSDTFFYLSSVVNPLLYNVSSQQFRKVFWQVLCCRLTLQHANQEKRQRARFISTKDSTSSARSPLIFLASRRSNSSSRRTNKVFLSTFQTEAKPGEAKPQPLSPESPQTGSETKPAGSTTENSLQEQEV

[6] = target: T3, G-protein coupled receptor 39 (Homo sapiens) (UniProt O43194); test: as §1; type: functional, cell-based
T3 sequence (whole entry): T1 sequence (O43194 whole entry)

[7] = target: T3, G-protein coupled receptor 39 (Homo sapiens); test: Agonist activity at human GPR39 expressed in HEK293 cells co-expressing Galphaq assessed as myo-[2-3H]inositol phosphate accumulation in presence of 100 nM Zn2+ measured after 75 mins by scintillation proximity assay; type: functional, cell-based
[8] = target: T3, G-protein coupled receptor 39 (Homo sapiens); test: Agonist activity at human GPR39 expressed in HEK293 cells co-expressing Galphaq assessed as myo-[2-3H]inositol phosphate accumulation in presence of 10 uM Zn2+ measured after 75 mins by scintillation proximity assay relative to zinc; type: functional, cell-based

| Structure (SMILES) | EC50 [1] | EC50 [2] | other results |
| --- | --- | --- | --- |
| COc1ccc(CCOC2CC(=O)Nc3c2c(C)nn3-c2ncnc3nc[nH]c23)cc1 (stereo not given) | 70 nM | 2 nM | – |
| Cc1cc(C)n(CCOC2CC(=O)Nc3c2c(C)nn3-c2ncnc3nc[nH]c23)n1 (stereo not given) | 2000 nM | 16 nM | – |
| Cc1nn(-c2ncnc3nc[nH]c23)c2c1C(OCc1ccccc1Cl)CC(=O)N2 (stereo not given) | 47 nM | 2 nM | – |
| Cc1noc(C)c1COC1CC(=O)Nc2c1c(C)nn2-c1ncnc2nc[nH]c12 (stereo not given) | – | 5 nM | – |
| Cc1nn(-c2ncnc3nc[nH]c23)c2c1C(OCCc1ccccc1)CC(=O)N2 (stereo not given) | 40 nM | 3 nM | – |
| Cc1nn(-c2ncnc3nc[nH]c23)c2c1C(NC(=O)Cc1ccccc1)CC(=O)N2 (stereo not given) | 418 nM | 3 nM | – |
| Cc1nn(-c2ncnc3nc[nH]c23)c2c1C(NC(=O)Cc1cccs1)CC(=O)N2 (stereo not given) | 244 nM | 3 nM | – |
| Cc1nn(-c2ncnc3nc[nH]c23)c2c1C(C(=O)NCc1ccccc1)CC(=O)N2 (stereo not given) | 2930 nM | 5 nM | – |
| Cc1nn(-c2ncnc3nc[nH]c23)c2c1C(OCCn1nccc1C)CC(=O)N2 (stereo not given) | 1620 nM | 10 nM | – |
| Cc1nn(-c2ncnc3nc[nH]c23)c2c1C(c1ccc(OC(C)C)cc1)CC(=O)N2 (stereo not given) | 2700 nM | 18 nM | microsomal CLint at 3 µM [3]: 58.3 µL/min/mg; half-life at 3 µM [4]: 24 min; Activity (Pancreatic islet): inactive; EC50 [5]: 380 nM |
| Cc1nn(-c2ncnc3nc[nH]c23)c2c1C(C(=O)N(C)c1ccccc1)CC(=O)N2 (stereo not given) | 5220 nM | 32 nM | – |
| CC(C)(C)c1cc(C(=O)N/N=C/c2ccc(O)cc2O)[nH]n1 | – | 240 nM | Activity [6]: inactive; Activity [7]: inactive; fold change (FC) [8]: 2 |
| OCC(O)/C=N/Nc1nc(Nc2ccccc2)nc(Nc2ccccc2)n1 (stereo not given) | – | 750 nM | Activity [6]: inactive; Activity [7]: inactive; fold change (FC) [8]: 2 |
| Cc1nn(-c2ncnc3nc[nH]c23)c2c1C(C(=O)N(C)c1nccs1)CC(=O)N2 (stereo not given) | 3300 nM | 18 nM | – |
| Cc1nn(-c2ncnc3nc[nH]c23)c2c1C(C(=O)NCc1ccc3c(c1)OCO3)CC(=O)N2 (stereo not given) | 791 nM | 7 nM | – |
| Cc1nn(-c2ncnc3nc[nH]c23)c2c1C(OCc1ccccc1C#N)CC(=O)N2 (stereo not given) | 127 nM | 8 nM | – |
| Cc1cc(C)nc(-n2nc(C)c3c2NC(=O)CC3c2ccc(F)cc2F)n1 (stereo not given) | > 10000 nM | – | – |
| Cc1nn(-c2ncnc3nc[nH]c23)c2c1C(OC1CCCC1)CC(=O)N2 (stereo not given) | 62 nM | 2 nM | – |

| Structure (SMILES) | EC50 [1] | EC50 [2] | other results |
| --- | --- | --- | --- |
| Cc1nn(-c2ncnc3nc[nH]c23)c2c1C(OCc1ccc(C(C)C)cc1)CC(=O)N2 (stereo not given) | 1690 nM | 5 nM | – |
| C/C(=N\NC(=O)c1cc2ccccc2cc1O)c1ccc(N)cc1 | – | 1100 nM | Activity [6]: inactive; Activity [7]: inactive; fold change (FC) [8]: 2 |
| Cc1nn(-c2ncnc3nc[nH]c23)c2c1C(OCc1ccc(C#N)cc1)CC(=O)N2 (stereo not given) | 60 nM | 4 nM | – |
| Cc1nn(-c2ncnc3nc[nH]c23)c2c1C(OC(=O)c1ccc(F)cc1)CC(=O)N2 (stereo not given) | 245 nM | 4 nM | – |
| Cc1nn(-c2ncnc3nc[nH]c23)c2c1C(OCCn1cccn1)CC(=O)N2 (stereo not given) | 2260 nM | 16 nM | – |
| Cc1nn(-c2ncnc3nc[nH]c23)c2c1C(OCC(C)C)CC(=O)N2 (stereo not given) | 111 nM | 4 nM | – |
| Cc1nn(-c2ncnc3nc[nH]c23)c2c1C(OCc1ccc(Cl)cc1Cl)CC(=O)N2 (stereo not given) | 243 nM | 4 nM | – |
| CCC(C(=O)NC1CC(=O)Nc2c1c(C)nn2-c1ncnc2nc[nH]c12)c1ccccc1 (stereo not given) | 79 nM | 5 nM | – |
| Cc1nn(-c2ncnc3nc[nH]c23)c2c1C(OCc1ccccc1F)CC(=O)N2 (stereo not given) | 78 nM | 4 nM | – |
| Cc1nn(-c2ncnc3nc[nH]c23)c2c1C(C(=O)Nc1ccccc1)CC(=O)N2 (stereo not given) | – | 10 nM | – |
| Cc1nn(-c2ncnc3nc[nH]c23)c2c1C(NC(=O)c1ccccc1)CC(=O)N2 (stereo not given) | 158 nM | 3 nM | – |
| CCCCCCCCOC1CC(=O)Nc2c1c(C)nn2-c1ncnc2nc[nH]c12 (stereo not given) | 388 nM | 8 nM | – |
| Cc1nn(-c2ncnc3nc[nH]c23)c2c1C(OC(=O)Cc1ccccc1)CC(=O)N2 (stereo not given) | 381 nM | 6 nM | – |
| Cc1nn(-c2ncnc3nc[nH]c23)c2c1C(C(=O)NCc1ccc(F)cc1)CC(=O)N2 (stereo not given) | 1220 nM | 4 nM | – |
| Cc1nn(-c2ncnc3nc[nH]c23)c2c1C(OCC(=O)c1ccc(F)cc1)CC(=O)N2 (stereo not given) | 973 nM | 3 nM | – |
| Cc1nn(-c2ncnc3nc[nH]c23)c2c1C(OCc1ccc(F)cc1)CC(=O)N2 (stereo not given) | 126 nM | 1 nM | – |
| Cc1nn(-c2ncnc3nc[nH]c23)c2c1C(c1ccc(F)cc1F)CC(=O)N2 (stereo not given) | 460 nM | – | – |
| C=CCN1c2c(n(C)c(=O)n(C)c2=O)NC1N/N=C/c1ccc(O)cc1O (stereo not given) | – | 340 nM | Activity [6]: inactive; Activity [7]: inactive; fold change (FC) [8]: 2 |
